Rtt109 Vps75: C. albicans Rtt109 histone acetyltransferase inhibition | actives 0.16% (n = 330,000) | inhibition, % at 34.9 µM | AID 540336 | purified Rtt109/Vps75, ThioGlo CoA-SH fluorescence, 4 h | Q5AAJ8;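 active = inhibition of at least 50% in every replicate; inconclusive = best replicate reaches 50% inhibition but some replicates fall short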
Target sequence (Q5AAJ8 whole entry, looked up): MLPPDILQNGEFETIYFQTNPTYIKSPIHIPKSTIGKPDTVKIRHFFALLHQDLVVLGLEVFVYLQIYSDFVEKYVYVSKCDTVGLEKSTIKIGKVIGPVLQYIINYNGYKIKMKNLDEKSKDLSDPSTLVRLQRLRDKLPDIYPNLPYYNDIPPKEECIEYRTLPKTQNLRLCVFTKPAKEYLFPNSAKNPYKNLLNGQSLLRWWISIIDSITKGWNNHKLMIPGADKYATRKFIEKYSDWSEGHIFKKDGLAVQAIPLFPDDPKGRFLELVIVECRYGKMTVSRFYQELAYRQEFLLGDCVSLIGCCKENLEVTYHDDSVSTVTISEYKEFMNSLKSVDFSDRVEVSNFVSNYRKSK
CAL PDZ FP-1: blocks peptide binding to human CAL PDZ domain. purified CAL PDZ, TMR-peptide fluorescence polarization, 1 h. inhibition, % at 20 µM. Q9HD26. actives 0.02% (n = 330,000);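 active = highest replicate inhibition of at least 40%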;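 note: plate controls were DMSO neutral control wells for no effect and unlabeled competitor peptide control wells for full effect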
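Read-out basis: mP drop reported as inhibition | Assay system: Tagged CAL PDZ protein CerCALP, purified | Benchmarks: Unlabelled peptide for full inhibition, DMSO wells as neutral | Schedule: 1 h incubation at room temperature before polarization reading | Buffer or medium: Sodium phosphate/NaCl buffer pH 7.4 with TCEP, IgG, Thesit | Doses: Single point, 20 µM | Measured by: Fluorescence polarization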
CDK5 inh: inhibitors of human CDK5/p35 kinase | Q00535+Q15078 | Recombinant CDK5/p35, ADP-Glo luminescence, 60 min | inhibition, % at 10 µM | actives 0.01% (n = 330,000) | AID 488839;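 active = highest replicate inhibition of at least 50% and at least 75% of replicates reaching 50%; inconclusive = only one of the two criteria met; inactive = both criteria failed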;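 note: plate controls were DMSO neutral control for no effect and GW8510 at 10 µM for full effect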
CAL PDZ FP-2: blocks peptide binding to the human CAL PDZ domain; purified CAL PDZ, TMR-peptide fluorescence polarization, 1 h; inhibition, % at 24.9 µM; actives 0.92% (n = 300,000);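 active = mean inhibition of at least 30% with at least half of replicates also reaching 30%; inconclusive = no clear call, values can overlap the other calls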;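 note: 0% = DMSO neutral control and 100% = excess unlabeled competitor peptide PRC23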
DYRK1A inh: inhibitors of rat Dyrk1A kinase; actives 0.43% (n = 310,000); inhibition, % at 12.5 µM; ADP-Glo luminescence, NFATc1 peptide; AID 504441; in the data active = inhibition above about 50%;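 note: plate controls were vehicle with enzyme for no effect and no enzyme for full effect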
dFosB act-1: enhances mouse delta FosB homodimer DNA binding | P13346 | purified delta FosB, TAMRA-CDK5 oligo fluorescence polarization; percent of positive-control signal above neutral wells | activation, % at 25 µM | actives 0.99% (n = 340,000) | AID 493131;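 active = mean activation above about 17%, with every replicate also reaching it, limit read from the data, passing the limit was not always enough; inconclusive = only one of the two conditions met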
Target sequence (P13346 whole entry, looked up): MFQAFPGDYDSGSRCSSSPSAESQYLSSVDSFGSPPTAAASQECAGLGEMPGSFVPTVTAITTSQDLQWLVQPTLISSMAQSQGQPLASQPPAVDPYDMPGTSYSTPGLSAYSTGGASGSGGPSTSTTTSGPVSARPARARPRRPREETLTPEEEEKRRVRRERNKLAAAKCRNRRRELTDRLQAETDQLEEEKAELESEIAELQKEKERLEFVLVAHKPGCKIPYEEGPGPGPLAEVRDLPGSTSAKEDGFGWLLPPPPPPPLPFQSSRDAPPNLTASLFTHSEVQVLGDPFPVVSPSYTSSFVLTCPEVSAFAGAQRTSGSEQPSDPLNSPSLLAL
dFosB act-2: activators of mouse delta FosB homodimer DNA binding; shares compounds with dFosB act-1; purified delta FosB, TAMRA-CDK5 oligo fluorescence polarization; normalised: neutral wells 0, positive control 100; activation, % at 24.9 µM; 2,400 tested, under 10 active; AID 588690;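 active = highest replicate activation at or above 34% and every replicate reaching that threshold; inconclusive = meets only one of the two criteria; inactive = meets neither criterion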;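 note: higher polarization means more probe DNA bound by delta FosB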
* = called active by the depositor; ? = inconclusive; / = no result shown. A selection: hits, their analogues and other compounds. The true share with any hit is near 2.2%.

SMILES | Rtt109 Vps75 | CAL PDZ FP-1 | CDK5 inh | CAL PDZ FP-2 | DYRK1A inh | dFosB act-1 | dFosB act-2
Cn1cnnc1SCC(=O)Nc1ccccc1 | -21 | -1 | -1 | / | -2 | -5 | /
COc1cc(NS(=O)(=O)c2ccc(NC(=S)NC(=O)/C=C/c3ccc(OC)c(OC)c3)cc2)ncn1 | 16 | 0 | -1 | 0 | -6 | 2 | /
Cc1cccn2c(=O)c3cc(C(=O)NCCc4ccccc4)c(=N)n(Cc4ccco4)c3nc12 | -7 | -5 | -1 | 1 | -4 | 5 | /
Cc1ccc(SCc2c(C(=O)N/N=C/c3ccc4c(c3)OCO4)nnn2-c2nonc2N)cc1 | -11 | -2 | 0 | -6 | -7 | 52* | 1
Cc1ccc2c(c1)c(N=Nc1ccc([N+](=O)[O-])cc1)c(O)n2C | -7 | 0 | -2 | -2 | -2 | 2 | /
CNc1nc(Nc2ccc([N+](=O)[O-])cc2)nc(OCC(F)(F)F)n1 | -4 | 1 | 1 | / | -1 | 0 | /
O=C(Cn1nc(-c2ccc3c(c2)OCCO3)ccc1=O)Nc1ccc(-n2cnnn2)cc1 | 2 | 0 | -4 | / | -2 | 81* | 6
Cc1ccc(NC(=O)C2CC(=O)n3c(nc4ccccc43)N2)cc1Cl (stereo not given) | -1 | -2 | -1 | / | -4 | 31* | -16
OCCCc1nc2ccccc2[nH]1 | -8 | 0 | 2 | -8 | -4 | -4 | /
CC(C)C(=O)Nc1ccc(C(=O)N/N=C/c2cc(Br)cc(Br)c2O)cc1 | -6 | -2 | 0 | -1 | -4 | 13 | /
COc1cc(OC)c(-c2nc(-c3ccncc3)no2)cc1OC | 2 | -1 | -1 | -4 | / | 21* | 6
Cc1nn(CC(=O)Nc2ccc3c(c2)nc(CCN2CCCCC2)n3C)c(=O)c2ccccc12 | -2 | -2 | -1 | / | -2 | 4 | /
Cc1cc(C(F)(F)F)c(C#N)c(SCC(=O)Nc2nc3cc(Br)ccc3s2)n1 | 4 | -2 | 0 | 15 | 4 | 37* | 7
Cc1ccc(C(=O)NC(=C(Cl)Cl)S(=O)(=O)c2ccccc2)cc1 | 2 | -2 | -3 | -1 | 2 | -1 | /
COc1ccc(/C=N/n2cnc3c([nH]c4ccc(C)cc43)c2=O)cc1CN1CCCC1 | 4 | -1 | 0 | -6 | 16 | 42* | 2
COCCN(C(=O)COC(=O)COc1ccc2ccccc2c1)c1c(N)n(Cc2ccccc2)c(=O)[nH]c1=O | 0 | 0 | 0 | -3 | 4 | 19* | 0
CCOC(=O)Nc1ccc2c(CNC(C)c3ccccc3OC)cc(=O)oc2c1 (stereo not given) | 6 | -3 | -5 | 2 | 0 | -10 | /
CN(c1ccc(OCC(=O)OCC(=O)c2c(N)n(C)c(=O)n(C)c2=O)cc1)S(=O)(=O)c1ccc2ccccc2c1 | 4 | 0 | 0 | 8 | -1 | 33* | -1
Cc1cc(O)c(-c2n[nH]c3c2C(c2cccc(O)c2)N(Cc2cccnc2)C3=O)cc1Cl (stereo not given) | 5 | -3 | -1 | -1 | -1 | 23* | 2
O=C(O)c1ccccc1S(=O)(=O)CC(=O)N1CCCCC1 | 4 | 1 | -2 | -1 | -5 | 4 | /
CS(=O)(=O)c1ccc(Cl)c(NC(=O)Cc2c(Cl)cccc2Cl)c1 | -7 | 0 | 1 | 5 | -5 | 41* | 5
O=C(CSc1nnc(NC(=O)c2ccco2)s1)NC1CCCCC1 | -2 | -3 | 1 | 0 | -2 | 22* | 7
CCOc1ccc(OCC(=O)OCC(=O)Nc2ccccc2C#N)cc1 | 10 | -1 | -1 | -1 | -2 | -6 | /
C#CCOCCOCCOCCNc1nc(N2CCOCC2)nc(N2CCN(C(=O)[C@H](CO)n3cc([C@@H](N)C(C)C)nn3)CC2)n1 | 11 | 0 | -1 | 26 | -8 | -7 | /
Nc1c(N(CCC2=CCCCC2)C(=O)COc2ccc(F)cc2)c(=O)[nH]c(=O)n1Cc1ccccc1 | -1 | -2 | -2 | 12 | 1 | 2 | /
SMILES | Rtt109 Vps75 | CAL PDZ FP-1 | CDK5 inh | CAL PDZ FP-2 | DYRK1A inh | dFosB act-1 | dFosB act-2
O=C(NC1CC1)C1CCN(c2nc3ccccc3s2)CC1 | -7 | -2 | -8 | 3 | 5 | -1 | /
COc1ccccc1-c1sc2ccccc2c1-c1ccc2c(c1)OCCO2 | -1 | 2 | 1 | -1 | 8 | 4 | /
COC(=O)c1c(NC(=O)c2ccccc2)sc2c1CC(C)(C)NC2(C)C | -8 | 0 | 2 | / | -8 | -13 | /
CCc1c(C)c(C#N)c2nc3ccccc3n2c1NCCN(C)C | 3 | 0 | -2 | -3 | 9 | 21* | -2
O=C(N/N=C/c1ccncc1)c1ccc(NC(=O)c2cccc(Cl)c2)cc1 | -18 | -2 | 1 | 0 | -1 | 39* | 3
O=C(Nc1ccccc1NC(=O)c1ccc(F)cc1)c1ccc(F)cc1 | -2 | 0 | 1 | 1 | 0 | -4 | /
CCc1cc2ccc(C)cc2nc1SCC(=O)Nc1c[nH]c(=O)[nH]c1=O | 23 | 0 | 0 | -5 | -3 | 22* | 6
O=C(CSc1nnc(NC(=O)c2ccco2)s1)Nc1ccc(F)cc1 | / | 0 | -2 | -3 | 5 | 19* | -5
Cc1ccc(NC(=O)C2CC(=O)n3c(nc4ccccc43)N2)cc1C (stereo not given) | 1 | -1 | 0 | 1 | -2 | 31* | -2
CC(=O)c1nn(-c2cccc(Br)c2)cc1C(=O)c1ccc(Cl)cc1 | / | -2 | -1 | -3 | -3 | 28* | 4
COc1c(F)c(F)c(C(=O)Nc2ccc(N3CCN(Cc4ccccc4)CC3)cc2)c(F)c1F | 3 | -2 | -3 | / | 6 | -3 | /
Cc1cccc(NC(=O)NNC(=O)COc2ccc(Cl)cc2)c1 | -4 | -3 | -1 | 0 | -4 | 35* | 2
Cc1ccc(-c2cc(C(=O)NC3=NCCS3)c3ccccc3n2)cc1C | -3 | -1 | -1 | -4 | -1 | 13 | /
Cc1ccc(-c2nnn(CC(=O)N(Cc3ccc(F)cc3)C(C(=O)NC3CCCC3)c3ccncc3)n2)o1 (stereo not given) | / | -2 | -1 | 6 | 8 | 2 | /
O=C(Nc1ccccc1Cc1ccccc1)C1CC(=O)N(c2ccc3c(c2)OCCO3)C1 (stereo not given) | -8 | 0 | -1 | 3 | -2 | 36* | 0
COc1ccc(C(CNC(=O)c2oc3ccc(Cl)cc3c2C)N2CCCCC2)cc1 (stereo not given) | 10 | -2 | 1 | -4 | 1 | 23* | 6
COc1ccc(NC(=O)NNC(=O)COc2ccc3cc(Br)ccc3c2)cc1OC | -9 | -2 | 0 | -6 | -7 | 144* | 6
O=C(CC1S/C(=N/N=C/c2cccs2)NC1=O)Nc1ccccc1F (stereo not given) | -16 | 10 | 3 | -2 | 0 | 32* | 2
